Legend:
Influenza A virus [1] = experiment: Antiviral activity against Influenza A virus A/PR/8/34(H1N1) infected in MDCK cells assessed as reduction in virus-induced cytopathic effect after 3 days by microscopic method; type: functional, organism-based, A/Puerto Rico/8/1934(H1N1); conditions: Influenza A virus, A/Puerto Rico/8/1934(H1N1), MDCK, 72 h
How it was run: (§1)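 Semi-confluent MDCK cells were infected at an MOI of 0.0004 PFU/cell in Ultra-MDCK infection medium with 2 μg/mL TPCK-trypsin, together with compounds. After 3 days at 35 °C, CPE was scored by microscopy and confirmed by MTS formazan viability. EC50 is the concentration giving 50% inhibition of virus-induced CPE. Values are means of two to five independent tests.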

Influenza A virus [2] = experiment: Antiviral activity against Influenza A virus A/PR/8/34(H1N1) infected in MDCK cells after 3 days by MTS assay; type: functional, organism-based, A/Puerto Rico/8/1934(H1N1); conditions: Influenza A virus, A/Puerto Rico/8/1934(H1N1), MDCK, 72 h; how it was run: as §1
Influenza A virus [3] = experiment: Antiviral activity against Influenza A virus A/Virginia/ATCC3/2009(H1N1pdm) infected in MDCK cells assessed as reduction in virus-induced cytopathic effect after 3 days by microscopic method; type: functional, organism-based, Influenza A virus (A/Virginia/03/2009(H1N1)); conditions: 72 h; how it was run: as §1
Influenza A virus [4] = experiment: Antiviral activity against Influenza A virus A/Virginia/ATCC3/2009(H1N1pdm) infected in MDCK cells after 3 days by MTS assay; type: functional, organism-based, Influenza A virus (A/Virginia/03/2009(H1N1)); conditions: 72 h; how it was run: as §1
H3N2 subtype [5] = experiment: Antiviral activity against Influenza A virus A/HK/7/87(H3N2) infected in MDCK cells assessed as reduction in virus-induced cytopathic effect after 3 days by microscopic method; type: functional, organism-based; conditions: A/Hong Kong/7/1987(H3N2), 72 h; how it was run: as §1
H3N2 subtype [6] = experiment: Antiviral activity against Influenza A virus A/HK/7/87(H3N2) infected in MDCK cells after 3 days by MTS assay; type: functional, organism-based; conditions: A/Hong Kong/7/1987(H3N2), 72 h; how it was run: as §1
Influenza B virus [7] = experiment: Antiviral activity against Influenza B virus B/HK/05/72 infected in MDCK cells assessed as reduction in virus-induced cytopathic effect after 3 days by microscopic method; type: functional, organism-based; conditions: B/Hong Kong/05/1972, MDCK, 72 h; how it was run: as §1
Influenza B virus [8] = experiment: Antiviral activity against Influenza B virus B/HK/05/72 infected in MDCK cells after 3 days by MTS assay; type: functional, organism-based; conditions: B/Hong Kong/05/1972, MDCK, 72 h; how it was run: as §1
MDCK = experiment: Cytotoxicity against MDCK cells assessed as reduction in cell viability after 3 days by MTS assay; type: cell-based, Canis lupus familiaris; conditions: dog, mdck, 72 h
[9] = Cytotoxicity against MDCK cells assessed as alteration in cell morphology after 3 days by microscopic method; type: cell-based, Canis lupus familiaris; conditions: dog
How it was run: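 Mock-infected MDCK cells were treated with compounds in parallel with the antiviral assay, 3 days at 35 °C. MCC is the concentration causing minimal change in cell morphology by microscopy. CC50 is the 50% cytotoxic concentration by MTS formazan viability assay.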

Human coronavirus 229E [10] = experiment: Antiviral activity against Human coronavirus 229E infected in human A549 cells assessed as reduction in virus RNA level after 3 days by qRT-PCR method; type: functional; conditions: A549, 72 h
How it was run: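 Confluent A549 cells were infected with HCoV-229E in 2% FCS medium with compounds present. The inoculum was removed at 1 h and compounds were kept on at 35 °C. Supernatants were harvested at day 3, lysed at 75 °C for 10 min, and viral genome copies counted by one-step qRT-PCR.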

[11] = Cytotoxicity against human A549 cells assessed as changes in cell morphology after 3 days by microscopic method; type: cell-based
How it was run: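 Mock-infected A549 cells were incubated with compounds for 3 days. MCC is the concentration causing minimal change in cell morphology by microscopy.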

Influenza B virus [12] = experiment: Antiviral activity against Influenza B virus B/Ned/537/05 infected in MDCK cells assessed as reduction in virus-induced cytopathic effect after 3 days by microscopic method; type: functional, organism-based; conditions: B/Ned/537/05, MDCK, 72 h
How it was run: (§2)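 Semi-confluent MDCK cells were infected at an MOI of 0.0004 PFU/cell in Ultra-MDCK infection medium with 2 μg/mL TPCK-trypsin, together with compounds. After 3 days at 35 °C, CPE was scored by microscopy and confirmed by MTS formazan viability. Values are means of two to five independent tests.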

Influenza B virus [13] = experiment: Antiviral activity against Influenza B virus B/Ned/537/05 infected in MDCK cells after 3 days by MTS assay; type: functional, organism-based; conditions: B/Ned/537/05, MDCK, 72 h; how it was run: as §2
Human coronavirus 229E [14] = experiment: Antiviral activity against Human coronavirus 229E infected in HEL299 cells assessed as reduction in virus induced cytopathic effect after 5 days by microscopic method; type: functional, organism-based; conditions: HEL 299, 120 h
How it was run: (§3)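 Confluent HEL 299 cells in medium with 2% FCS were exposed to HCoV-229E (100 CCID50/well) together with compounds and held for 5 days at 35 °C. EC50 (CPE reduction) and MCC (minimal morphology change) were determined by microscopy. SI is MCC/EC50.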

[15] = Cytotoxicity against HEL299 cells assessed as changes in cell morphology after 5 days by microscopic method; type: cell-based, HEL 299; conditions: human; how it was run: as §3

| SMILES | EC50 (Influenza A virus [1]) [µM] | EC50 (Influenza A virus [2]) [µM] | EC50 (Influenza A virus [3]) [µM] | EC50 (Influenza A virus [4]) [µM] | EC50 (H3N2 subtype [5]) [µM] | EC50 (H3N2 subtype [6]) [µM] | EC50 (Influenza B virus [7]) [µM] | EC50 (Influenza B virus [8]) [µM] | CC50 (MDCK) [µM] | MCC at 72 h [9] [µM] | EC90 (Human coronavirus 229E [10]) [µM] | EC99 (Human coronavirus 229E [10]) [µM] | MCC at 72 h [11] [µM] | EC50 (Influenza B virus [12]) [µM] | EC50 (Influenza B virus [13]) [µM] | EC50 (Human coronavirus 229E [14]) [µM] | MCC at 120 h [15] [µM] |
| --- | --- | --- | --- | --- | --- | --- | --- | --- | --- | --- | --- | --- | --- | --- | --- | --- | --- |
| CCCCCCCCSC1=C(SCCCCCCCC)C(=O)N([C@H]2C(=O)N[C@@H]3Cc4ccc(c(Cl)c4)Oc4cc5cc(c4O)Oc4ccc(cc4Cl)[C@@H](O[C@@H]4O[C@H](CO)[C@@H](O)[C@H](O)[C@H]4NC(C)=O)[C@H]4NC(=O)[C@H](NC(O)[C@@H]5NC(=O)[C@@H](NC3=O)c3cc(O)cc(c3)Oc3cc2ccc3O)c2ccc(O)c(c2)-c2c(O)cc(O)cc2[C@H](C(=O)O)NC4=O)C1=O (stereo not given in full) | > 100 | > 100 | 2.1 | 1.9 | > 100 | > 100 | > 100 | > 100 | 11 | 20 | – | – | – | – | – | – | – |
| O=C(N/C(=C\c1ccccc1)C(=O)N1CCC(O)(c2ccc(Br)cc2)CC1)c1ccccc1 | – | – | – | – | – | – | – | – | – | – | 11 | 15 | ≥ 50 | – | – | – | – |
| CC(=O)N[C@H]1[C@H](O[C@@H]2c3ccc(c(Cl)c3)Oc3cc4cc(c3O)Oc3ccc(cc3Cl)C[C@H]3NC(=O)C(n5cc(CN6C(=O)C(SC[C@H]7O[C@@H]8OC(C)(C)O[C@@H]8[C@H]8OC(C)(C)O[C@H]87)=C(SC[C@H]7O[C@@H]8OC(C)(C)O[C@@H]8[C@H]8OC(C)(C)O[C@H]87)C6=O)nn5)c5ccc(O)c(c5)Oc5cc(O)cc(c5)[C@H](NC3=O)C(=O)N[C@H]4C(O)N[C@H]3C(=O)N[C@H]2C(=O)N[C@@H](C(=O)O)c2cc(O)cc(O)c2-c2cc3ccc2O)O[C@H](CO)[C@@H](O)[C@@H]1O (stereo not given in full) | > 100 | > 100 | > 100 | > 100 | > 100 | > 100 | > 100 | > 100 | 18 | 20 | – | – | – | – | – | – | – |
| CCCCOCc1cn(CCOCCOCCOCCOCc2cn([C@H]3C(=O)N[C@@H]4Cc5ccc(c(Cl)c5)Oc5cc6cc(c5O)Oc5ccc(cc5Cl)[C@@H](O[C@@H]5O[C@H](CO)[C@@H](O)[C@H](O)[C@H]5NC(C)=O)[C@H]5NC(=O)[C@H](NC(O)[C@@H]6NC(=O)[C@@H](NC4=O)c4cc(O)cc(c4)Oc4cc3ccc4O)c3ccc(O)c(c3)-c3c(O)cc(O)cc3[C@H](C(=O)O)NC5=O)nn2)nn1 (stereo not given in full) | > 100 | 51 | > 100 | 47 | > 100 | 31 | – | – | > 100 | 100 | – | – | – | > 100 | 28 | ≥ 100 | ≥ 100 |
| CCCSC1=C(SCCC)C(=O)N(Cc2cn(C3C(=O)N[C@@H]4Cc5ccc(c(Cl)c5)Oc5cc6cc(c5O)Oc5ccc(cc5Cl)[C@@H](O[C@@H]5O[C@H](CO)[C@@H](O)[C@H](O)[C@H]5NC(C)=O)[C@H]5NC(=O)[C@H](NC(O)[C@@H]6NC(=O)[C@@H](NC4=O)c4cc(O)cc(c4)Oc4cc3ccc4O)c3ccc(O)c(c3)-c3c(O)cc(O)cc3[C@H](C(=O)O)NC5=O)nn2)C1=O (stereo not given in full) | > 100 | > 100 | > 100 | > 100 | > 100 | > 100 | > 100 | > 100 | 22 | 20 | – | – | – | – | – | – | – |
